Active and inactive are the calls of the source. The calls are words filed in the database; no cut-off is given here.
Assays:
[1] = molecular target: Prostaglandin G/H synthase 1 (Homo sapiens) (UniProt P23219); test: Binding affinity to COX-1 (unknown origin) at 0.35 mM after 30 mins by [13C] NMR spectroscopy; settings: in the assay text read “[1H] NMR” for “[13C] NMR”
Summary of the method: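 Compound was 0.35 mM in DMSO-d6, with 12 (0.08 mM) COX-1 or COX-2 added. Samples were incubated at 37 °C and 1H NMR spectra were recorded every 30 min. D2O exchange was used to assign NH signals.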

[2] = molecular target: T1, Prostaglandin G/H synthase 1 (Ovis aries) (UniProt P05979); test: Inhibition of ovine COX-1 assessed as decrease in prostaglandin production using arachidonic acid as substrate at 10 uM incubated with enzyme for 10 mins prior to substrate challenge by enzyme immunoassay
T1 sequence (whole entry): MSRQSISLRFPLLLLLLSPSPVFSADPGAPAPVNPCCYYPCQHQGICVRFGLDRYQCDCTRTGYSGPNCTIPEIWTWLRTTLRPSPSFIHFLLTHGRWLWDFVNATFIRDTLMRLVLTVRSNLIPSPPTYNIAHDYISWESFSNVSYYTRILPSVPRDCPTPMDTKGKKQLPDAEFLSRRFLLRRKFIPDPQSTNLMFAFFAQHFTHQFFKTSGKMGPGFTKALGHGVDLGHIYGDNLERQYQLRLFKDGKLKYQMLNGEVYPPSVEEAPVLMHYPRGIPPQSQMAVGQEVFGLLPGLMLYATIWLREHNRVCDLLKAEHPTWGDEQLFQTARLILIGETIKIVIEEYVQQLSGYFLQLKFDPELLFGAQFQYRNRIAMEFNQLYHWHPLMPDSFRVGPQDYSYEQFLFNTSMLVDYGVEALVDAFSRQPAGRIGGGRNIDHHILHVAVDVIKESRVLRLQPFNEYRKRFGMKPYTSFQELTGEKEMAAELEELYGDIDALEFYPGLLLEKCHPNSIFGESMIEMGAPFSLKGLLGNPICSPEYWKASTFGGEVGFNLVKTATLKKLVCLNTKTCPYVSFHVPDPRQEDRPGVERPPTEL
Summary of the method: (§1)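 Ovine COX-1 EIA kit run in triplicate. Compounds were at 10^-5 to 10^-8 M. Enzyme and compound were incubated 10 min at 37 °C, then arachidonic acid was added for 2 min. The reaction was stopped with 1 M HCl and reduced with stannous chloride. Prostaglandins were quantified by AChE-tracer competitive EIA (18 h at room temperature, Ellman's reagent, read at 420 nm) against a 100% activity control.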

[3] = molecular target: T2, Prostaglandin G/H synthase 2 (Homo sapiens) (UniProt P35354)
T2 sequence (whole entry): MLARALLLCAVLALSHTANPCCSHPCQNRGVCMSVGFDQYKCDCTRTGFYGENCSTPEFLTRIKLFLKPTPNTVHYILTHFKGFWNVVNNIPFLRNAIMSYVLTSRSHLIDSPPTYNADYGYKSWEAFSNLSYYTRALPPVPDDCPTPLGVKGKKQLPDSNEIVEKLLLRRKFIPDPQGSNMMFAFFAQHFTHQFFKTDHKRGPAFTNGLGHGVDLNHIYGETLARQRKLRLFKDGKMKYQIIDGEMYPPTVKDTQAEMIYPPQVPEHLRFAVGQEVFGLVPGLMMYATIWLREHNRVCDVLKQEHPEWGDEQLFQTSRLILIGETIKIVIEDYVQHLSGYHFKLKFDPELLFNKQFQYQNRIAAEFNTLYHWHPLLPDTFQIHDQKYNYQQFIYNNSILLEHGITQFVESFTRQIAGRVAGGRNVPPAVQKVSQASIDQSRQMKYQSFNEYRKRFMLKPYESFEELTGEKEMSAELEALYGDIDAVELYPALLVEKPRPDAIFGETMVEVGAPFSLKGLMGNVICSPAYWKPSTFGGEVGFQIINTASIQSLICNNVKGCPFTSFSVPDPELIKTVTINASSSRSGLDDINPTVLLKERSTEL

[4] = molecular target: T1, Prostaglandin G/H synthase 1 (Ovis aries); test: Inhibition of ovine COX-1 assessed as decrease in prostaglandin production using arachidonic acid as substrate at 1 uM incubated with enzyme for 10 mins prior to substrate challenge by enzyme immunoassay; summary of the method: as §1
[5] = molecular target: Prostaglandin G/H synthase 1 (Homo sapiens) (UniProt P23219)
Solanum tuberosum [6] = test: Inhibition of potato 5-LOX assessed as decrease in leukotriene production using arachidonic acid as substrate at 0.1 uM by enzyme immunoassay
Summary of the method: (§2)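 Potato 5-LOX assay in buffer with DMSO solvent control. Compounds were tested at final well concentrations of 10^-5 to 10^-8 M in duplicate. Reaction was started with arachidonic acid and the plate shaken 5 min. Chromogen was added to stop the reaction, followed by 30 min incubation and reading at 500 nm. Activity was compared with 100% initial-activity wells.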

[7] = molecular target: T1, Prostaglandin G/H synthase 1 (Ovis aries); test: Inhibition of ovine COX-1 assessed as decrease in prostaglandin production using arachidonic acid as substrate at 0.1 uM incubated with enzyme for 10 mins prior to substrate challenge by enzyme immunoassay; summary of the method: as §1
[8] = molecular target: T3, Prostaglandin G/H synthase 1 (Ovis aries, UniProt P05979); test: Inhibition of ovine COX-1 assessed as decrease in prostaglandin production using arachidonic acid as substrate incubated with enzyme for 10 mins prior to substrate challenge by enzyme immunoassay; summary of the method: as §1
T3 sequence (P05979 whole entry): T1 sequence (whole entry)

Mus musculus [9] = test: Analgesic activity in Swiss albino mouse assessed as decrease in capsaicin-induced paw lickings at 5 mg/kg, ip administered 30 mins before capsaicin injection; format: functional; settings: route intraperitoneal
Summary of the method: (§3)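 Capsaicin […] was injected into the plantar surface of the right hind paw. Swiss albino mice (25–35 g, either sex, groups of 6) were pretreated i.p. 30 min beforehand; saline 0.5 mL was the control. Time spent licking and twitching was recorded over 10 min. Results are mean ± SEM (n = 6), analysed by one-way ANOVA with Tukey's test.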

Solanum tuberosum [10] = test: Inhibition of potato 5-LOX assessed as decrease in leukotriene production using arachidonic acid as substrate at 10 uM by enzyme immunoassay; summary of the method: as §2
Mus musculus [11] = test: Analgesic activity in Swiss albino mouse assessed as decrease in capsaicin-induced paw lickings at 10 mg/kg, ip administered 30 mins before capsaicin injection; format: functional, organism-based; parameters: dose 10 mg/kg; summary of the method: as §3
Mus musculus [12] = test: Analgesic activity in Swiss albino mouse assessed as decrease in capsaicin-induced paw lickings at 25 mg/kg, ip administered 30 mins before capsaicin injection; format: functional; settings: route intraperitoneal; summary of the method: as §3
Solanum tuberosum [13] = test: Inhibition of potato 5-LOX assessed as decrease in leukotriene production using arachidonic acid as substrate at 10 nM by enzyme immunoassay
[14] = Inhibition of potato 5-LOX assessed as decrease in leukotriene production using arachidonic acid as substrate by enzyme immunoassay; parameters: species or system Solanum tuberosum; summary of the method: as §2
Solanum tuberosum [15] = test: Inhibition of potato 5-LOX assessed as decrease in leukotriene production using arachidonic acid as substrate at 1 uM by enzyme immunoassay

Chain of Prostaglandin G/H synthase 1 (Homo sapiens) (P23219 whole entry): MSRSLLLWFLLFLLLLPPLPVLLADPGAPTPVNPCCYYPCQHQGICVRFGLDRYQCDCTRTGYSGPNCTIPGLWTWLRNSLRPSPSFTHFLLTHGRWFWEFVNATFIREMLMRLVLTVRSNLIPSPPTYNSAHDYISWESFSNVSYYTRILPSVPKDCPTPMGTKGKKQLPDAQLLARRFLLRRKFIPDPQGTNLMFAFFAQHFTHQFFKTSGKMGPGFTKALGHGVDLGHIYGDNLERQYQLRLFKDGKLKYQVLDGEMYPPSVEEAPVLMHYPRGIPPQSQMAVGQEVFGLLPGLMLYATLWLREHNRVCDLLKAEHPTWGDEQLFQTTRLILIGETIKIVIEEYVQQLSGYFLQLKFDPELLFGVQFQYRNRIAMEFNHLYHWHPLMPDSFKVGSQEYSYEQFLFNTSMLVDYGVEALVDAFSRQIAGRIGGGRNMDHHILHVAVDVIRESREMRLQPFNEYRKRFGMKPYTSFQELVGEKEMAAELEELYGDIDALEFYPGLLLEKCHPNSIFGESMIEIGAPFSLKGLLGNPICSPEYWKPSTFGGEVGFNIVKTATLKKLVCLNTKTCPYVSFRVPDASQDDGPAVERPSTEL

Activity [1]	inhibition [2] [%]	Ka [3] [×10⁴ /M]	inhibition [4] [%]	Ka [5] [×10⁴ /M]	inhibition (Solanum tuberosum [6]) [%]	inhibition [7] [%]	IC50 [8] [nM]	inhibition (Solanum tuberosum [10]) [%]	inhibition (Solanum tuberosum [13]) [%]	IC50 [14] [nM]	inhibition (Solanum tuberosum [15]) [%]	Structure (SMILES)	inhibition in vivo at 5 mg/kg (Mus musculus [9]) [%]	inhibition (Mus musculus [11])	inhibition in vivo at 25 mg/kg (Mus musculus [12]) [%]
Active	51.6	0.75	43	0.29	22.4	35	1350	74.1				O=C1Nc2ccccc2/C1=C/c1coc2ccccc2c1=O	76	Active	
		0.22		0.93								CC(=O)Oc1ccccc1C(=O)O			
												O=C(O)Cc1ccccc1Nc1c(Cl)cccc1Cl [DICLOFENAC]			68
	80.3		60		37	44.4	630	50	25	10000		O=C1/C(=C/c2coc3ccc(Br)cc3c2=O)c2ccccc2N1c1c(Cl)cccc1Cl			
	27.9		18		22.4	15	> 10000		8.62	7400	46.5	CC1=NN(c2cccc(Cl)c2)C(=O)/C1=C/c1coc2c([N+](=O)[O-])cc(F)cc2c1=O			
	80.3		75		20	63	4.7	8.62			15.5	O=C1/C(=C/c2coc3ccccc3c2=O)c2ccccc2N1c1c(Cl)cccc1Cl			
	40.5		30.4			20	6750				77.6	O=C1Nc2ccccc2/C1=C/c1coc2ccc(Br)cc2c1=O			
	64.6		56		44.8	47	650		30.1	20	81	CC(C)c1ccc2occ(/C=C3/C(=O)N(c4c(Cl)cccc4Cl)c4ccccc43)c(=O)c2c1			

Structure (SMILES)	Activity [1]	inhibition [2] [%]	Ka [3] [×10⁴ /M]	inhibition [4] [%]	Ka [5] [×10⁴ /M]	inhibition (Solanum tuberosum [6]) [%]	inhibition [7] [%]	IC50 [8] [nM]	inhibition (Solanum tuberosum [10]) [%]	inhibition (Solanum tuberosum [13]) [%]	IC50 [14] [nM]	inhibition (Solanum tuberosum [15]) [%]	inhibition in vivo at 5 mg/kg (Mus musculus [9]) [%]	inhibition (Mus musculus [11])	inhibition in vivo at 25 mg/kg (Mus musculus [12]) [%]
CCCCC/C=C\C/C=C\C/C=C\C/C=C\CCCC(=O)O			0.18		0.39										
